ChEMBL document CHEMBL1821701, “Stereochemical analysis of leubethanol, an anti-TB-active serrulatane, from Leucophyllum frutescens” (2011)
Converted amounts (≈) assume the structure as drawn.

test system: Mycobacterium tuberculosis; assay: Antitubercular activity against drug sensitive Mycobacterium tuberculosis H37Rv ATCC 27294 by microplate Alamar blue assay; assay type: functional
Procedure, shortened: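 Modified microplate Alamar Blue assay. H37Rv ATCC 27294 is susceptible to streptomycin, isoniazid, rifampin, ethambutol and pyrazinamide. Clinical isolate CIBIN/UMF15:99 is resistant to the same five drugs. Test stocks were 2 mg/mL in 20% DMSO in Middlebrook 7H9 broth, filter-sterilized. Final concentrations ran from 100 to 0.78 µg/mL. Read-out was MIC, at least in triplicate.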

**Q.** With `CC[C@@H](CO)NCCN[C@@H](CC)CO` [ETHAMBUTOL] as the compound, how does the MIC read?
**A.** Its MIC is 2 µg/mL (≈ 9.79 µM).

**Q.** Which MIC does the source give for `NNC(=O)c1ccncc1` [ISONIAZID] here?
**A.** Its MIC is 0.06 µg/mL (≈ 0.438 µM).

**Q.** `CC(C)=CCC[C@H](C)[C@@H]1CC[C@@H](C)c2c(O)cc(C)cc21` [LEUBETHANOL] was tested. Which MIC did it give?
**A.** Its MIC is 12.5 µg/mL (≈ 43.6 µM).

**Q.** Which MIC does the source give for `CO[C@H]1/C=C/O[C@@]2(C)Oc3c(C)c(O)c4c(O)c(c(/C=N/N5CCN(C)CC5)c(O)c4c3C2=O)NC(=O)/C(C)=C\C=C\[C@H](C)[C@H](O)[C@@H](C)[C@@H](O)[C@@H](C)[C@H](OC(C)=O)[C@@H]1C` [RIFAMPIN] here?
**A.** The MIC was 0.06 µg/mL (≈ 0.0729 µM).

**Q.** How did the MIC turn out when `CN[C@@H]1[C@H](O[C@H]2[C@H](O[C@H]3[C@H](O)[C@@H](O)[C@H](N=C(N)N)[C@@H](O)[C@@H]3N=C(N)N)O[C@@H](C)[C@]2(O)C=O)O[C@@H](CO)[C@H](O)[C@H]1O` [STREPTOMYCIN] was run?
**A.** The MIC was 0.5 µg/mL (≈ 0.86 µM).
